Laboratory results reported in PMC7304851 (Journal for Immunotherapy of Cancer, 2020).
“Also recorded” adds a separate entry of the source.

Tests used:
[1] = tested on: 4T1 breast syngeneic tumor model; assay: Preclinical FDG-PET, 4T1 model; format: in vivo, mouse; settings: 4T1 breast model, data not shown
[2] = tested on: Pan02 pancreatic syngeneic tumor model; assay: Preclinical FDG-PET, Pan02 model; format: in vivo, mouse; settings: data not shown
[3] = tested on: immune-cell infiltration in tumor; assay: Paired tumor biopsies: immunohistochemistry and TLDA gene expression; format: in vivo, human
[4] = tested on: advanced tumors; assay: Tumor response by irRECIST, survival and treatment duration; format: in vivo, human
[5] = tested on: EP4-regulated genes and immune-related circulating factors; assay: Blood gene expression, serum cytokines/chemokines, flow cytometry; format: in vivo, human
Outline: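 Patients with advanced tumors took oral drug once daily (125–750 mg) in 21-day cycles. mRNA isolated from blood was profiled on a 92-gene TaqMan Low Density Array panel. Serum/plasma levels of 36 immune-related circulating factors were measured by proteomics, ELISA and Meso Scale Discovery multiplex. Blood immune subsets were assessed by eight-color flow cytometry. Cycle 1 day 15 was compared with baseline by paired t-test.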

[6] = tested on: FDG-avid tumor lesions; assay: 18FDG-PET metabolic response; format: in vivo, human
[7] = Clinical pharmacokinetics in plasma; format: in vivo, human
[8] = tested on: mouse syngeneic tumor models; settings: dependent on myeloid cells and CD8+ T cells; cited from earlier work
[9] = Phase 1 safety and tolerability; format: in vivo, human
[10] = tested on: macrophage infiltration; settings: preclinical models; cited from earlier work
[11] = tested on: relapsed or refractory classical Hodgkin’s lymphoma; settings: cited from earlier work
[12] = tested on: primary human peripheral blood mononuclear cells (PBMCs); assay: EP4 agonist in PBMCs, TNF-α and CXCL10 by RT-PCR; format: cell-based; settings: PBMCs from healthy donors incubated with EP4 agonist
[13] = blood, on treatment versus baseline
[14] = cycle 1 day 15 compared with baseline
[15] = all patients, combined incidence

## C[C@H](NC(=O)c1c(C(F)F)nn(C)c1Oc1cccc(C(F)(F)F)c1)c1ccc(C(=O)O)cc1 [E7046]
[1]
  FDG-PET signal compared with vehicle treatment: decreased the FDG-PET signal
[2]
  FDG-PET signal compared with vehicle treatment: decreased the FDG-PET signal
[3]; 10 paired biopsies, without reaching statistical significance
  tumor gene expression of TNF-α and CXCL10: upregulation
[3]; individual patient case
  increase in expression of CXCL10 in the tumor: ~ 20%
  increase in percentage of CD8+ T cells in the tumor: 31%
[3]; paired biopsies of 11 patients, baseline to cycle 2 day 1
  CD3+ and CD8+ T cells in tumor tissues (immunohistochemistry): significant increase
[4]; 125 mg
  best response of stable disease, number of patients: 2
[4]; 125 mg (n=2/8)
  patients with best response of durable stable disease for ≥18 weeks: 25%
[4]; 250 mg
  best response of stable disease, number of patients: 2
[4]; 250 mg (n=2/8)
  patients with best response of durable stable disease for ≥18 weeks: 25%
[4]; 750 mg
  best response of stable disease, number of patients: 3
[4]; 10 patients of 30
  patients with longer duration of treatment on E7046 compared with most recent prior anticancer therapy: 33%
[4]; all patients (n=30)
  disease control rate: 23%
  objective responses by irRECIST: no objective responses
  patients with best response of stable disease (irRECIST): 23%
[4]; all patients, range: 1.1–30
  median duration of treatment: 5.9 weeks
[5]; [13]
  circulating gene expression of CD274 (PD-L1) and PDCD1LG2 (PD-L2): increased expression
  circulating gene expression of EOMES, PTGER4 and IDO1: decreased expression
[5]; [14]
  number of genes modulated in blood out of a 92-immune-gene panel: 16
  number of serum cytokines and chemokines modulated out of a panel of 36: 14
[5]; cycle 1 day 15 compared with baseline, p=0.0015
  serum level of CXCL10: significantly upregulated
[5]; cycle 1 day 15 compared with baseline, p=0.0292
  serum level of CCL5: significantly upregulated
[5]; eight-color flow cytometry, data not shown
  major immune cell subsets in the blood (T cells, B cells, natural killer cells, MDSC): no significant changes
[6]; 15 evaluable patients (3/15), SUVmax reduction ≥25%
  patients with partial metabolic response (18FDG-PET): 20%
[6]; individual patient case
  FDG-PET signal reduction (partial metabolic response): 31%
[6]; longest among all patients
  duration of treatment of the three patients with partial metabolic responses: 145 to 208 days
[7]; 125 to 750 mg
  exposure versus dose: dose proportional up to 500 mg, with no incremental increase at 750 mg
[7]; all four doses, cycle 1 day 8
  Free E7046 concentration versus Ki of EP4 inhibition: reached or exceeded the preclinical Ki value
[7]; daily oral dosing
  accumulation on multiple dosing: twofold to threefold
[7]; postdose, across all doses
  time to maximum drug concentration: ~ 2 hours
[8]
  growth of multiple mouse syngeneic tumor models: inhibited the growth
[9]; 750 mg dose cohort
  TEAE incidence diarrhea: 42.9%
  TEAE incidence fatigue: 42.9%
  TEAE incidence nausea: 42.9%
[9]; 125, 250, 500 and 750 mg orally once daily, cycle 1
  Dose-limiting toxicities (DLTs): No dose-limiting toxicities were observed; also recorded: no DLTs observed; also recorded: No DLTs were reported
[9]; 125 to 750 mg orally once daily
  Maximum tolerated dose (MTD): not reached
[9]; all patients
  fatal treatment-related TEAE: No patients experienced a fatal treatment-related TEAE
  patients who discontinued treatment due to TEAEs: 17%
  patients with grade ≥3 treatment-related TEAEs: 10%
[9]; all patients (3/30)
  patients with treatment-related SAEs: 10%
[9]; all patients (n=30)
  patients with at least 1 TEAE: 93%
[9]; [15]
  TEAE (all grades) diarrhea: 33.3%
  TEAE (all grades) fatigue: 36.7%
  TEAE (all grades) nausea: 30%

## CN(C)CC(=O)N1CCC(c2ccc(NC(=O)c3nc(C#N)c[nH]3)c(C3=CCCCC3)c2)CC1 [JNJ-28312141]
[10]
  macrophage infiltration: substantially decreased macrophage infiltration

## CC1(C)CC=C(c2nc(C3CC(C)(C)OC(C)(C)C3)ccc2NC(=O)c2nc(C#N)c[nH]2)CC1 [JNJ-40346527]
[11]; 1/21 patients had complete response
  objective response rate: 5%
[11]; 11/21 patients
  patients who achieved stable disease: 55%

## CCCCC[C@H](O)/C=C/[C@H]1[C@H](O)CC(=O)[C@@H]1CCCCCCCO [PGE1-OH]
[12]
  expression of TNF-α and CXCL10: dose-dependent down-regulation; also recorded: dose-dependently suppressed
